Assay results taken from PMC8247405 (British Journal of Clinical Pharmacology, 2020).

Columns and labels:
[1] = Plasma pharmacokinetics in type-2 diabetes patients; type: in vivo, human; conditions: for AUC 0–24, mean / AUC 0–24, median / Cmax, mean / Cmax, median / Tmax, mean / Tmax, median / Rac_AUC 0–24 (accumulation ratio), mean / Rac_AUC 0–24 (accumulation ratio), median / Rac_C max (accumulation ratio), mean / Rac_C max (accumulation ratio), median: n 15
Procedure, shortened: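 Type-2 diabetes patients received 1 or 5 mg test compound orally once daily for 28 days (15 per dose cohort). Plasma was sampled at 4 and 12 h postdose on day 1, predose on days 2, 3 and 7, and 3 h postdose on days 14, 21 and 28. Samples were assayed by validated LC-MS/MS (LLOQ 5 ng/mL). Cmax, tmax, trapezoidal AUC0–24 and accumulation ratio were derived by a Bayesian population PK model built in healthy subjects.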

[2] = tested on: Zucker diabetic fatty (ZDF) rats; experiment: Renal function; type: in vivo, rat; conditions: 5 weeks
Procedure, shortened: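 ZDF rats on control or test-compound chow (0.002, 0.007, 0.0245% w/w) for 5 weeks, with lean controls. Creatinine clearance = urinary creatinine × urine volume / plasma creatinine, in µL/min. Kruskal–Wallis with Wilcoxon post hoc tests versus ZDF control.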

[3] = Plasma pharmacokinetics of SAR247799 in diabetic rats, 5-week chow dosing; type: in vivo, Zucker diabetic fatty (ZDF) rats; conditions: ZDF rats; for C (plasma concentration), mean / C (plasma concentration), median: 5 weeks postdosing; for AUC 0–24, mean / AUC 0–24, median: AUC0–24 = C × 24
Procedure, shortened: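 ZDF rats received test compound in chow at 0.002, 0.007 or 0.0245% w/w for 5 weeks. Plasma taken at 5 weeks was assayed by LC-MS/MS. AUC0–24 was computed as C × 24, taking the 5-week concentration as the average over the dosing interval.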

[4] = tested on: type‐2 diabetes patients; conditions: human, in vivo
[5] = tested on: Zucker diabetic fatty (ZDF) rats; experiment: Heart rate in ZDF rats; type: in vivo, rat; conditions: low, intermediate and high dose, 5 weeks
[6] = cited from earlier work
[7] = tested on: Zucker diabetic fatty (ZDF) rats; experiment: Plasma fructosamine in ZDF rats; type: in vivo, rat; conditions: any dose, 5‐week treatment
Procedure, shortened: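 ZDF rats were fed control chow or test-compound chow (0.002–0.0245% w/w) from 9 weeks of age; lean rats served as reference. K₂-EDTA blood was drawn from the caudal vein under isoflurane at baseline and after 5 weeks. It was centrifuged at 4°C, 10 min, 10 000 g, and plasma was stored at −80°C. Fructosamine was measured on a clinical chemistry analyser by a blinded experimenter.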

[8] = tested on: type‐2 diabetes patients; conditions: human, in vivo; remark: listed apart in the source
[9] = tested on: type‐2 diabetes patients; design: species or system human; conditions: in vivo
[10] = tested on: Zucker diabetic fatty (ZDF) rats; experiment: Peripheral blood lymphocyte count in ZDF rats; type: in vivo, rat; conditions: 5 weeks
Procedure, shortened: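 Male ZDF Fa/Fa rats, randomised by body weight at 9 weeks to control chow or chow with test compound at 0.002, 0.007 or 0.0245% w/w for 5 weeks; lean Fa/+ rats on control chow served as reference. Caudal-vein K₂-EDTA blood was taken under 1.5–2% isoflurane at baseline and 5 weeks. Lymphocytes were counted in fresh blood. Analysis was blinded, with 1-way ANOVA and Dunnett's test versus ZDF control.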

[11] = tested on: type‐2 diabetes patients; conditions: human, in vivo; remark: listed apart in the source
[12] = tested on: type‐2 diabetes patients; conditions: human, in vivo; remark: listed apart in the source
[13] = 0.007% (w/w) in chow (intermediate)

## Cc1cc(-c2nc3cnc(Oc4cccc(Cl)c4)nc3o2)cc(C)c1OCC(=O)O [SAR247799]
[1]; 1‐mg/d human dose
  steady state AUC0–24h: 2.97 µg/mL
[1]; 5‐mg/d human dose
  steady state AUC0–24h: 14.9 µg/mL
[1]; day 1, 1 mg oral once daily
  AUC 0–24, mean: 1030 ng·h/mL
  AUC 0–24, median: 983 ng·h/mL
  Cmax, mean: 57.4 ng/mL
  Cmax, median: 53.8 ng/mL
  Tmax, mean: 2.68 h
  Tmax, median: 2.50 h
[1]; day 1, 5 mg oral once daily
  AUC 0–24, mean: 5310 ng·h/mL
  AUC 0–24, median: 5310 ng·h/mL
  Cmax, mean: 310 ng/mL
  Cmax, median: 315 ng/mL
  Tmax, mean: 2.42 h
  Tmax, median: 2.50 h
[1]; day 1 to day 14, 1 and 5 mg/d
  accumulation ratio: 2.5–2.9
[1]; day 14, 1 mg oral once daily
  AUC 0–24, mean: 2970 ng·h/mL
  AUC 0–24, median: 2780 ng·h/mL
  Cmax, mean: 152 ng/mL
  Cmax, median: 147 ng/mL
  Rac_AUC 0–24 (accumulation ratio), mean: 2.86
  Rac_AUC 0–24 (accumulation ratio), median: 2.70
  Rac_C max (accumulation ratio), mean: 2.66
  Rac_C max (accumulation ratio), median: 2.50
  Tmax, mean: 2.24 h
  Tmax, median: 2.25 h
[1]; day 14, 5 mg oral once daily
  AUC 0–24, mean: 14900 ng·h/mL
  AUC 0–24, median: 14800 ng·h/mL
  Cmax, mean: 779 ng/mL
  Cmax, median: 760 ng/mL
  Rac_AUC 0–24 (accumulation ratio), mean: 2.79
  Rac_AUC 0–24 (accumulation ratio), median: 2.73
  Rac_C max (accumulation ratio), mean: 2.54
  Rac_C max (accumulation ratio), median: 2.46
  Tmax, mean: 2.15 h
  Tmax, median: 2.25 h
[2]; high dose
  change in creatinine clearance: lesser (nonsignificant) increase
  reduction in urinary protein:creatinine ratio: statistically significant
[2]; intermediate dose
  effect on urinary output: significantly blunted the increase in urinary output
  fractional excretion of electrolytes (Na+ and Cl−): levels similar to lean control rats
  increase in creatinine clearance compared to vehicle‐treated ZDF rats: 2.5 fold
  reduction in urinary protein:creatinine ratio: statistically significant
[2]; low dose
  change in creatinine clearance: no increase
[2]; low to high dose
  effect on urinary protein:creatinine ratio: dose‐dependent reduction
[2]; lowest dose
  effect on urinary protein:creatinine ratio: partial effect
[3]; 0.002% (w/w) in chow (low)
  C (plasma concentration), mean: 0.0944 µg/mL
  C (plasma concentration), median: 0.0917 µg/mL
  AUC 0–24, mean: 2270 ng·h/mL
  AUC 0–24, median: 2200 ng·h/mL
[3]; [13]
  C (plasma concentration), mean: 0.423 µg/mL
  C (plasma concentration), median: 0.432 µg/mL
  AUC 0–24, mean: 10200 ng·h/mL
  AUC 0–24, median: 10400 ng·h/mL
[3]; 0.0245% (w/w) in chow (high)
  C (plasma concentration), mean: 4.43 µg/mL
  C (plasma concentration), median: 4.60 µg/mL
  AUC 0–24, mean: 106000 ng·h/mL
  AUC 0–24, median: 110000 ng·h/mL
[3]; for a 3.5‐fold increase in dose
  increase in plasma concentration, high vs intermediate dose: 10.5 fold
[3]; intermediate dose
  steady state AUC0–24h: 10.2 µg/mL
[3]; low dose
  steady state AUC0–24h: 2.27 µg/mL
[4]
  heart rate increase: no increase
  heart rate, mean difference vs placebo (maximum decrease): −6.4 beats/min
  mean heart rate increase: 0–4 beats/min
[5]
  effect on heart rate: None of the doses of SAR247799 altered heart rate
[6]
  elimination half‐life: 32 h
[7]
  effect on plasma fructosamine: did not alter fructosamine levels
[8]
  Patients with TEAE: Arthropod sting: 0 n (%)
  Patients with TEAE: Contusion: 0 n (%)
  Patients with TEAE: Diarrhoea: 0 n (%)
  Patients with TEAE: Dyspepsia: 0 n (%)
  Patients with TEAE: Headache: 1 (6.7%) n (%)
  Patients with TEAE: Injury, poisoning and procedural complications: 0 n (%)
  Patients with TEAE: Leading to treatment discontinuation: 0 n (%)
  Patients with TEAE: Nausea: 1 (6.7%) n (%)
  Patients with TEAE: Oropharyngeal pain: 0 n (%)
  Patients with TEAE: Otitis externa: 0 n (%)
  Patients with TEAE: Severe AE: 0 n (%)
  Patients with TEAE: Skin abrasion: 0 n (%)
  Patients with TEAE: Traumatic haematoma: 0 n (%)
  Patients with TEAE: Ventricular extrasystoles: 0 n (%)
  tolerability: well tolerated
[9]
  overall effect on FMD: dose‐dependent improvement in FMD
[10]; high dose 0.0245% (w/w) chow
  decrease in peripheral blood lymphocytes: 35%
[10]; intermediate dose 0.007% (w/w) chow
  effect on peripheral blood lymphocytes: did not reduce lymphocytes
[10]; low dose 0.002% (w/w) chow
  effect on peripheral blood lymphocytes: did not reduce lymphocytes
[11]
  effect on blood pressure: did not affect blood pressure
[12]
  lymphocytes, mean reductions vs placebo: < 8%
